# Results gathered from unrelated publications.
# Target: Adenosine receptor A2a (ADORA2A, Homo sapiens, UniProt P29274)
Compound,read-out,technique,setting,Ki [µM]
CSC[C@@]12C[C@@H]1[C@@H](n1cnc3c(N)nc(I)nc31)[C@H](O)[C@@H]2O,ligand displacement,radioligand,,3.12
CNC(=O)[C@@]12C[C@@H]1[C@@H](n1cnc3c(NCc4cn(-c5ccc(C(=O)NCCCF)cc5)nn4)nc(Cl)nc31)[C@H](O)[C@@H]2O,ligand displacement,radioligand,cell membranes,1.84
C#CCCCCC(=O)NCCNC(=O)COc1ccc(-c2nc3c([nH]2)c(=O)n(CCC)c(=O)n3CCC)cc1,ligand displacement,radioligand,cell membranes,0.0232
Oc1cccc(Nc2nc(-c3ccc(F)cc3F)cs2)c1,cell-free assay,,,5.1
Nc1nc(-c2ccccc2)nn1C(=O)CCc1ccccc1,ligand displacement,radioligand,cell membranes,2
C=CN1CCCn2c1nc1c2c(=O)n(C)c(=O)n1C,ligand displacement,radioligand,cell membranes,> 10
CNC(=O)[C@@]12C[C@@H]1[C@@H](n1cnc3c(NCc4cccc(C#CCCCCCc5cn(-c6ccc(F)c(N)c6)nn5)c4)nc(Cl)nc31)[C@H](O)[C@@H]2O,ligand displacement,radioligand,cell membranes,0.55
CCCCN1CCCn2c1nc1c2c(=O)n(CCC)c(=O)n1CCC,ligand displacement,radioligand,cell membranes,1.39
c1coc(-c2nc3cc(NCCN4CCCCC4)ccc3o2)c1,ligand displacement,radioligand,cell membranes,11
c1ccc2[nH]c(-c3nc4ccccc4[nH]3)nc2c1,ligand displacement,radioligand,cell membranes,0.14
c1coc(-c2nc3cc(CN4CCCCC4)ccc3o2)c1,ligand displacement,radioligand,cell membranes,19
CCNC(=O)[C@H]1O[C@@H](n2cnc3c(N)nc(NN=C[C@H]4CCC=CO4)nc32)[C@H](O)[C@@H]1O,ligand displacement,radioligand,,0.00376
